Assay results reported in ChEMBL document CHEMBL5260806, “Hydrogen peroxide activated quinone methide precursors with enhanced DNA cross-linking capability and cytotoxicity towards cancer cells” (Eur J Med Chem, 2017).

Experiments:
Hs-578T = assay: Anticancer activity against human Hs-578T cells assessed as cell growth inhibition incubated for 48 hrs by sulforhodamine B assay; format: functional
How it was run: (§1)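 NCI-60 screen: cell lines grown in RPMI 1640 with 5% FBS and 2 mM L-glutamine, plated in 96-well plates at 5,000–40,000 cells/well depending on doubling time. Each line has one single-dose arm at 10 µM and one dose-response arm giving GI50.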

ACHN [1] = assay: Anticancer activity against human ACHN cells assessed as cell growth inhibition incubated for 48 hrs by sulforhodamine B assay; format: functional; how it was run: as §1
NCI-H226 = assay: Anticancer activity against human NCI-H226 cells assessed as cell growth inhibition at 10 uM incubated for 48 hrs by sulforhodamine B assay; format: functional; settings: read-out: GI
How it was run: (§2)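 NCI DTP 60-cell-line screen run at National Cancer Institute. Cells grown in RPMI 1640 with 5% fetal bovine serum and 2 mM L-glutamine, seeded at 5,000–40,000 cells/well depending on doubling time. Single-dose screen at 10 µM gives growth percentage; dose-response series gives GI50.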

M14 = assay: Anticancer activity against human M14 cells assessed as cell growth inhibition at 10 uM incubated for 48 hrs by sulforhodamine B assay; format: functional; settings: read-out: GI; how it was run: as §1
UACC-257 = assay: Anticancer activity against human UACC-257 cells assessed as cell growth inhibition at 10 uM incubated for 48 hrs by sulforhodamine B assay; format: functional; settings: read-out: GI
786-0 [2] = assay: Anticancer activity against human 786-0 cells assessed inhibition of cell growth after 48 hrs by CellTiter-Glo luminescent assay; format: functional, cell-based; settings: 786-0, 48 h
How it was run: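 Renal lines grown in RPMI 1640 with 5% FBS and 2 mM L-glutamine, plated at 5,000–10,000 cells/well in 384-well plates and held 2–3 h at 37 °C, 5% CO2. Compounds were made as 20 mM DMSO stocks, given as ten 2-fold serial dilutions diluted 1:100 into cells, and incubated 48 h. Read-out was CellTiter-Glo luminescence after 10 min at room temperature.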

A498 = assay: Anticancer activity against human A498 cells assessed as cell growth inhibition incubated for 48 hrs by sulforhodamine B assay; format: functional; how it was run: as §1
786-0 [3] = assay: Anticancer activity against human 786-0 cells assessed as cell growth inhibition incubated for 48 hrs by sulforhodamine B assay; format: functional; how it was run: as §1
SR = assay: Anticancer activity against human SR cells assessed as cell growth inhibition incubated for 48 hrs by sulforhodamine B assay; format: functional
HCT-116 = assay: Anticancer activity against human HCT-116 cells assessed as cell growth inhibition at 10 uM incubated for 48 hrs by sulforhodamine B assay; format: functional; settings: read-out: GI; how it was run: as §1
U-251 = assay: Anticancer activity against human U-251 cells assessed as cell growth inhibition at 10 uM incubated for 48 hrs by sulforhodamine B assay; format: functional; settings: read-out: GI
DU-145 = assay: Anticancer activity against human DU-145 cells assessed as cell growth inhibition at 10 uM incubated for 48 hrs by sulforhodamine B assay; format: functional; settings: read-out: GI; how it was run: as §1
HCT-15 [4] = assay: Anticancer activity against human HCT-15 cells assessed as cell growth inhibition at 10 uM incubated for 48 hrs by sulforhodamine B assay; format: functional; settings: read-out: GI; how it was run: as §1
OVCAR-8 = assay: Anticancer activity against human OVCAR-8 cells assessed as cell growth inhibition incubated for 48 hrs by sulforhodamine B assay; format: functional; how it was run: as §2
HOP-62 [5] = assay: Anticancer activity against human HOP-62 cells assessed as cell growth inhibition at 10 uM incubated for 48 hrs by sulforhodamine B assay; format: functional; settings: read-out: GI; how it was run: as §1
MDA-MB-231 = assay: Anticancer activity against human MDA-MB-231 cells assessed as cell growth inhibition at 10 uM incubated for 48 hrs by sulforhodamine B assay; format: functional; settings: read-out: GI; how it was run: as §2
K562 = assay: Anticancer activity against human K562 cells assessed as cell growth inhibition incubated for 48 hrs by sulforhodamine B assay; format: functional; how it was run: as §1
HOP-62 [6] = assay: Anticancer activity against human HOP-62 cells assessed as cell growth inhibition incubated for 48 hrs by sulforhodamine B assay; format: functional; how it was run: as §1
A549 = assay: Anticancer activity against human A549 cells assessed as cell growth inhibition at 10 uM incubated for 48 hrs by sulforhodamine B assay; format: functional; settings: read-out: GI; how it was run: as §1
ACHN [7] = assay: Anticancer activity against human ACHN cells assessed as cell growth inhibition at 10 uM incubated for 48 hrs by sulforhodamine B assay; format: functional; settings: read-out: GI; how it was run: as §1
MDA-MB-468 = assay: Anticancer activity against human MDA-MB-468 cells assessed inhibition of cell growth after 48 hrs by CellTiter-Glo luminescent assay; format: functional, cell-based; settings: MDA-MB-468, 48 h
How it was run: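 Cells grown in RPMI 1640 with 5% fetal bovine serum and 2 mM L-glutamine, seeded at 5,000–10,000 cells/well in 384-well plates, preincubated 2–3 h at 37°C, 5% CO2. DMSO stocks (20 mM) serially diluted 2-fold ten times, then added at 1:100. Exposure 48 h at 37°C. Viability read by CellTiter-Glo luminescence after 10 min at room temperature; IC50 derived.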

NCI-H522 [8] = assay: Anticancer activity against human NCI-H522 cells assessed as cell growth inhibition incubated for 48 hrs by sulforhodamine B assay; format: functional; how it was run: as §2
NCI-H522 [9] = assay: Anticancer activity against human NCI-H522 cells assessed as cell growth inhibition at 10 uM incubated for 48 hrs by sulforhodamine B assay; format: functional; settings: read-out: GI; how it was run: as §2
SF-295 = assay: Anticancer activity against human SF-295 cells assessed as cell growth inhibition incubated for 48 hrs by sulforhodamine B assay; format: functional; how it was run: as §2
HCT-15 [10] = assay: Anticancer activity against human HCT-15 cells assessed as cell growth inhibition incubated for 48 hrs by sulforhodamine B assay; format: functional; how it was run: as §1
MDA-MB-435 = assay: Anticancer activity against human MDA-MB-435 cells assessed as cell growth inhibition incubated for 48 hrs by sulforhodamine B assay; format: functional; how it was run: as §2
MOLT-4 = assay: Anticancer activity against human MOLT-4 cells assessed as cell growth inhibition at 10 uM incubated for 48 hrs by sulforhodamine B assay; format: functional; settings: read-out: GI; how it was run: as §2
Malme-3M = assay: Anticancer activity against human Malme-3M cells assessed as cell growth inhibition incubated for 48 hrs by sulforhodamine B assay; format: functional; how it was run: as §2
COLO 205 = assay: Anticancer activity against human COLO 205 cells assessed as cell growth inhibition incubated for 48 hrs by sulforhodamine B assay; format: functional; how it was run: as §1
TK-10 = assay: Anticancer activity against human TK-10 cells assessed inhibition of cell growth after 48 hrs by CellTiter-Glo luminescent assay; format: functional, cell-based; settings: TK-10, 48 h
How it was run: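 Renal lines grown in RPMI 1640 with 5% FBS and 2 mM L-glutamine, seeded into 384-well plates at 5,000–10,000 cells/well, held 2–3 h at 37 °C, 5% CO2. DMSO stocks (20 mM) serially halved ten times and added at 1:100. Cells exposed 48 h at 37 °C; CellTiter-Glo added, 10 min at room temperature, luminescence read.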

HL-60 = assay: Anticancer activity against human HL-60 cells assessed as cell growth inhibition incubated for 48 hrs by sulforhodamine B assay; format: functional; how it was run: as §1
PC-3 = assay: Anticancer activity against human PC-3 cells assessed as cell growth inhibition at 10 uM incubated for 48 hrs by sulforhodamine B assay; format: functional; settings: read-out: GI; how it was run: as §2
UO-31 = assay: Anticancer activity against human UO-31 cells assessed as cell growth inhibition at 10 uM incubated for 48 hrs by sulforhodamine B assay; format: functional; settings: read-out: GI
HCC 2998 = assay: Anticancer activity against human HCC 2998 cells assessed as cell growth inhibition at 10 uM incubated for 48 hrs by sulforhodamine B assay; format: functional; settings: read-out: GI; how it was run: as §1
MCF7 = assay: Anticancer activity against human MCF7 cells assessed as cell growth inhibition incubated for 48 hrs by sulforhodamine B assay; format: functional; how it was run: as §2

GI50 (ACHN [1]): 2000 nM
IC50 (786-0 [2]): 10800 nM
GI50 (786-0 [3]): 2000 nM
GI50 (OVCAR-8): 2000 nM
GI50 (K562): 2000 nM
IC50 (MDA-MB-468): 9000 nM
GI50 (NCI-H522 [8]): 2000 nM
GI50 (HCT-15 [10]): 2000 nM
GI50 (MDA-MB-435): 2000 nM
GI50 (COLO 205): 2000 nM
GI50 (HL-60): 2000 nM
GI50 (MCF7): 2000 nM
Structure (SMILES): COc1cc(CBr)c(B2OC(C)(C)C(C)(C)O2)c(CBr)c1
GI50 (Hs-578T): 2000 nM
inhibition of growth at 10 µM (NCI-H226): < 50%
inhibition of growth at 10 µM (M14): < 50%
inhibition of growth at 10 µM (UACC-257): < 50%
GI50 (A498): 2000 nM
GI50 (SR): 2000 nM
inhibition of growth at 10 µM (HCT-116): < 50%
inhibition of growth at 10 µM (U-251): < 50%
inhibition of growth at 10 µM (DU-145): < 50%
inhibition of growth at 10 µM (HCT-15 [4]): < 50%
inhibition of growth at 10 µM (HOP-62 [5]): < 50%
inhibition of growth at 10 µM (MDA-MB-231): < 50%
GI50 (HOP-62 [6]): 2000 nM
inhibition of growth at 10 µM (A549): < 50%
inhibition of growth at 10 µM (ACHN [7]): < 50%
inhibition of growth at 10 µM (NCI-H522 [9]): < 50%
GI50 (SF-295): 2000 nM
inhibition of growth at 10 µM (MOLT-4): < 50%
GI50 (Malme-3M): 2000 nM
IC50 (TK-10): 16200 nM
inhibition of growth at 10 µM (PC-3): < 50%
inhibition of growth at 10 µM (UO-31): < 50%
inhibition of growth at 10 µM (HCC 2998): < 50%
